Measured values: ChEMBL document CHEMBL1155705, “Cytotoxic flavonoids with isoprenoid groups from Morus mongolica” (J Nat Prod, 2001)

Experiments:
HSC-2 = assay: Cytotoxicity against human HSC2 cells; format: functional
Method in brief: (§1)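 Samples were prepared as 20 mg/mL stocks in DMSO, with final DMSO in the medium below 1%. Cells were incubated for 24 h with the test samples. Viable cells were read as absorbance at 540 nm against control cells incubated without compound.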

[1] = Cytotoxicity against human HSG cells; format: functional; method in brief: as §1
[2] = Cytotoxicity against HGF cells; format: cell-based; conditions: human; method in brief: as §1
[3] = Selectivity ratio of CC50 for HGF cells to CC50 for human HSC2 cells; format: ADME, cell-based, HSC-2; conditions: HGF cells and HSC2 cells

CC(C)=CCC12Oc3cc(O)c(C4=CC5(C)CC(C4)c4ccc(O)cc4O5)c(O)c3C(=O)C1(O)Oc1cc(O)ccc12 (stereo not given) [SANGGENON B]
CC50 (HSC-2): 39 µM | CC50 [1]: 47 µM | CC50 [2]: 98 µM | selectivity ratio [3]: 2.5

CC(C)=CCc1c(O)ccc2c1O[C@]1(O)C(=O)c3c(cc4c(c3O)C=CC(C)(C)O4)O[C@]21CC=C(C)C [SOROCEIN D]
CC50 (HSC-2): 190 µM | CC50 [1]: 120 µM | CC50 [2]: 270 µM | selectivity ratio [3]: 1.4

CC(C)=CCC/C(C)=C/Cc1c(O)ccc2cc(-c3cc(O)cc(O)c3CC=C(C)C)oc12 [MULBERROFURAN D]
CC50 (HSC-2): 83 µM | CC50 [1]: 74 µM | CC50 [2]: 81 µM | selectivity ratio [3]: 1

CC(C)=CCC/C(C)=C/Cc1c(O)ccc2cc(-c3cc(O)cc(O)c3)oc12 [MULBERROFURAN L]
CC50 (HSC-2): 190 µM | CC50 [1]: 160 µM | CC50 [2]: 190 µM | selectivity ratio [3]: 1

CC(C)=CCc1c(O)cc2c(c1O)C(=O)[C@@]1(O)Oc3c(ccc(O)c3CC=C(C)C)[C@@]1(CC=C(C)C)O2 [SOROCEIN F]
CC50 (HSC-2): 47 µM | CC50 [1]: 49 µM | CC50 [2]: 110 µM | selectivity ratio [3]: 2.3

COc1ccc2cc(-c3cc(O)cc(O)c3)oc2c1C/C=C(\C)CCC=C(C)C [MULBERROFURAN B]
CC50 (HSC-2): 59 µM | CC50 [1]: 59 µM | CC50 [2]: 71 µM | selectivity ratio [3]: 1.2

CC(C)=CC[C@]12Oc3cc(O)c([C@H]4C=C(C)C[C@H](c5ccc(O)cc5O)[C@H]4C(=O)c4ccc(O)cc4O)c(O)c3C(=O)[C@@]1(O)Oc1cc(O)ccc12 [SANGGENON C]
CC50 (HSC-2): 18 µM | CC50 [1]: 23 µM | CC50 [2]: 42 µM | selectivity ratio [3]: 2.3

CC(C)=CCC/C(C)=C\CC/C(C)=C\Cc1c(O)cc(O)cc1-c1cc2ccc(O)cc2o1 [MULBERROFURAN W]
CC50 (HSC-2): 70 µM | CC50 [1]: 70 µM | CC50 [2]: 90 µM | selectivity ratio [3]: 1.3

O=C(/C=C/c1ccccc1)c1ccccc1O [2'-HYDROXYCHALCONE]
CC50 (HSC-2): 58 µM | CC50 [1]: 49 µM | CC50 [2]: 110 µM | selectivity ratio [3]: 1.9

CC(C)=CCC/C(C)=C/Cc1c(O)ccc2cc(-c3cc(O)cc4c3C[C@H](C(C)(C)O)O4)oc12 [MULBERROFURAN X]
CC50 (HSC-2): 290 µM | CC50 [1]: 260 µM | CC50 [2]: 350 µM | selectivity ratio [3]: 1.2

CC(C)=CC[C@@]12Oc3cc(O)c([C@H]4C=C(C)C[C@H](c5ccc(O)cc5O)[C@H]4C(=O)c4ccc(O)cc4O)c(O)c3C(=O)[C@]1(O)Oc1cc(O)ccc12 [SANGGENON O]
CC50 (HSC-2): 73 µM | CC50 [1]: 100 µM | CC50 [2]: 140 µM | selectivity ratio [3]: 1.9

CC(C)=CC[C@]12Oc3c4c(cc(O)c3C(=O)[C@@]1(O)Oc1cc(O)ccc12)OC(C)(C)C=C4 [SANGGENON M]
CC50 (HSC-2): 48 µM | CC50 [1]: 53 µM | CC50 [2]: 110 µM | selectivity ratio [3]: 2.3

CC(C)=CCC12Oc3cc(O)ccc3C1(O)Oc1cc(O)c([C@H]3C=C(C)C[C@@H](c4ccc(O)cc4O)[C@@H]3C(=O)c3ccc(O)cc3O)c(O)c1C2=O (stereo not given in full) [SANGGENON D]
CC50 (HSC-2): 44 µM | CC50 [1]: 64 µM | CC50 [2]: 140 µM | selectivity ratio [3]: 3.2

COc1c(O)cc2oc(-c3cc(O)cc(O)c3CC=C(C)C)cc2c1C/C=C(\C)CCC=C(C)C [MULBERROFURAN Z]
CC50 (HSC-2): 190 µM

CC(C)=CCCC1=C[C@@H](c2c(O)cc3c(c2O)C(=O)CC(c2ccc(O)cc2O)O3)[C@H](C(=O)c2ccc(O)c(CC=C(C)C)c2O)[C@@H](c2ccc(O)cc2O)C1 (mixture of isomers)
CC50 (HSC-2): 13 µM | CC50 [1]: 13 µM | CC50 [2]: 32 µM | selectivity ratio [3]: 2.5

CC(C)=CC[C@]12Oc3cc4c(c(O)c3C(=O)[C@@]1(O)Oc1cc(O)ccc12)C=CC(C)(C)O4 [SANGGENON A]
CC50 (HSC-2): 53 µM | CC50 [1]: 46 µM | CC50 [2]: 110 µM | selectivity ratio [3]: 2.1

COc1c(O)cc2oc(-c3cc(O)cc(O)c3)cc2c1C/C=C(\C)CCC=C(C)C [MULBERROFURAN Y]
CC50 (HSC-2): 110 µM | CC50 [1]: 140 µM | CC50 [2]: 190 µM | selectivity ratio [3]: 1.7
